Assay outcomes deposited in PubChem BioAssay by several laboratories.
In the library only some 1.9% were active in any assay of this set; here they are far more common.
Rtt109 Vps75: inhibitors of C. albicans Rtt109/Vps75 HAT, primary screen, biochemical, ThioGlo CoA-SH fluorescence, plate reader; purified Rtt109/Vps75, 4 h; AID 540336, 2011; inhibition, % at 34.9 µM; 0.16% of 330,000 active; Histone acetyltransferase RTT109 (Candida albicans (strain SC5314 / ATCC MYA-2876)), …;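 active means inhibition of at least 50% in every replicate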
Efflux pump inh: inhibitors of Candida efflux pumps in yeast, primary screen, S. cerevisiae, Nile Red, multiplex; inhibition, % at 10 µM; S. cerevisiae Candida pump triplex; 0.44% of 330,000 active;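 active means plate passing quality check with inhibition over a set limit, or well fluorescence over plate mean plus 4 SD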;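 further: Nile Red retained in pooled yeast measured as flow cytometry median fluorescence; higher means more Nile Red kept so more efflux inhibition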
FGF22 binding-1: binders of human FGF22 protein, primary screen, FGF22 synaptogenesis inhibitor project, biophysical, thermal shift, single point; activity (Tm shift, normalised), % at 9.99 µM; 1.5% of 340,000 active; recombinant FGF22 thermal shift, SYPRO orange fluorescence; percent of sucrose octasulfate shift, DMSO zero; Fibroblast growth factor 22 (Homo sapiens), Q9HCT0; AID 651658, 2012;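 active means mean Tm shift, scaled 0 neutral to 100 positive control, at about 1.3% or above, every replicate too, limit read from the data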
ASAP1 inh: inhibitors of human ASAP1 ArfGAP activity, primary screen, biochemical, fluorescence polarization | Arf-GAP with SH3 domain, ANK repeat and PH domain-containing protein 1 (Homo sapiens), … | ASAP1-stimulated ARF1 GTP hydrolysis, GDP FP detection | inhibition, % at 16.5 µM | 0.19% of 360,000 active | AID 624377, 2012; in the data active means inhibition above about 25%
ARFGAP1 inh: inhibitors of rat ARFGAP1 GAP activity, primary screen, biochemical, fluorescence polarization, GDP tracer. 0.26% of 360,000 active. Arfgap1-stimulated ARF1 GTP hydrolysis, GDP FP detection. inhibition, % at 16.5 µM;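 active means inhibition above a per-plate limit, mean inhibition of low control wells plus 3 SD, cut at about 25% in these data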
Target sequence (Q62848 1-136 limits assumed): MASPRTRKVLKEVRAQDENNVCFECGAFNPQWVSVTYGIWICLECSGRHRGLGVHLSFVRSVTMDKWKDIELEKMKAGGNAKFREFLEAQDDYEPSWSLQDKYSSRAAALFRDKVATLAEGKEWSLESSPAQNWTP
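Material – truncated rat Arfgap1 GAP domain · Buffer or medium – HEPES-based buffer, pH 7.5 · Reagent – human ARF1(Δ1-17)-GTP substrate · Dosing – 16.5 µM single point, 1.26% DMSO · Schedule – GTP hydrolysis reaction 2 h at 25 °C · Technique – GDP detection by fluorescence polarization · Benchmarks – No-Arfgap1 wells (100%) versus DMSO full-reaction wells (0%) · Repeats – single replicate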
ASAP1 inh confirm: ASAP1 GAP activity inhibitors, confirmation, biochemical, fluorescence polarization, human, triplicate; shares compounds with ASAP1 inh; ASAP1-stimulated Arf1 GTPase, GDP fluorescence polarization; inhibition, % at 16.5 µM; 37% of 620 active; AID 624431, 2012;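 active means mean inhibition over triplicates exceeds the hit threshold derived for the earlier primary screening run, cut at about 25% in these data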
ARFGAP1 inh conf: ARFGAP1 inhibitor hit confirmation, biochemical, fluorescence polarization, triplicate; shares compounds with ARFGAP1 inh; ARFGAP1-stimulated ARF1 GTP hydrolysis, GDP tracer FP; inhibition, % at 16.5 µM; 30% of 890 active;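 active means average inhibition over triplicates above the hit cutoff set in the earlier primary screen, cut at about 25% in these data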
Target sequence (Q62848 whole entry, looked up): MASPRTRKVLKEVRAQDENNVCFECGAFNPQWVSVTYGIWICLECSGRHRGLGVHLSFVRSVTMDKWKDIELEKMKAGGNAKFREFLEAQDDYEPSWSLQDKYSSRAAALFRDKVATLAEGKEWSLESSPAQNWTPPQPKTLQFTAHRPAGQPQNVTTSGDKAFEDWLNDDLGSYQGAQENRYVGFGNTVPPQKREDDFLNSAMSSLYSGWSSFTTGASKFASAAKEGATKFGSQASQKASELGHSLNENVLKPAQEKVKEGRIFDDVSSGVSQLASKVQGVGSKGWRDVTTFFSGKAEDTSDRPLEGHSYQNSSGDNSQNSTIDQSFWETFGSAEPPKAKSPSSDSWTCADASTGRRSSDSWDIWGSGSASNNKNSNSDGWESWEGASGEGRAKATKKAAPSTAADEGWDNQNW
FGF22 binding-2: binders of human FGF22 protein, dose response, FGF22 synaptogenesis inhibitor project, biophysical, thermal shift, cherry-pick retest; shares compounds with FGF22 binding-1; recombinant FGF22 thermal shift, SYPRO orange fluorescence; thermal shift activity, °C (ΔTm) at 38 µM; 2% of 1,000 active; AID 720646, 2013;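 active means fitted rise in melting shift crosses a set limit at or below the top valid dose tested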
TSA no protein: compound-only thermal shift signal without protein, dose response, artefact control for FGF22 binder project, biochemical, cherry-picked samples, RT-PCR instrument. shares compounds with FGF22 binding-1. compound-only SYPRO orange thermal shift counter-screen, no protein. AC50, µM (highest dose often 38 µM). 2% of 1,000 active;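 active means rising signal whose fitted curve reaches the 0.54 level within the top valid dose, showing a melting point, actives reach about 13 µM in these data; inactive means the rest, including activity in the opposite direction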; further: value is where the raw curve crosses a fixed level and not half-maximal
Numbers stand for hits; n = inactive; x = no result shown; + = active, no number.

SMILES	Rtt109 Vps75	Efflux pump inh	FGF22 binding-1	ASAP1 inh	ARFGAP1 inh	ARFGAP1 inh conf	others
Cc1ccc(NC(=S)NCCC(c2ccccc2)c2ccccc2)c(C)c1	n	n	x	n	n	x
O=[N+]([O-])c1ccc(C=NNC(=S)NN=Cc2ccc([N+](=O)[O-])cc2)cc1	n	x	n	74	25	182	ASAP1 inh confirm=164
S=C(NCCCN1CCOCC1)N1CCN(c2nc(-c3ccc(Cl)cc3)cs2)CC1	n	n	n	n	n	x
O=c1[nH]c(Nc2ccccc2)cc2ccccc12	n	n	x	25	33	n	ASAP1 inh confirm=n
O=C(NCc1cccnc1)c1ccc(COc2ccc(Cl)cc2)cc1	n	n	n	n	28	n
O=C(O)c1cc(NN=Nc2cccc([N+](=O)[O-])c2)cc([N+](=O)[O-])c1	n	n	x	29	48	94	ASAP1 inh confirm=81
COc1ccc2c(c1)CC/C(=C\c1ccc(OC)c(Cn3nc(C)cc3C)c1)C2=O	n	n	x	46	29	n	ASAP1 inh confirm=56
COc1cccc(/C=N/Nc2cc(N3CCOCC3)ncn2)c1O	n	n	n	n	29	43
COc1cc2c3nnc(-c4ccccc4)c-3cn(Cc3ccccc3F)c2cc1OC	x	n	x	58	36	36	ASAP1 inh confirm=116
Cc1ccc(NC(=O)CN(C)C(=O)c2ccc(Sc3nncn3C)c([N+](=O)[O-])c2)cc1	n	n	n	n	+	n
O=C(/C=C\c1cn(-c2ccccc2)nc1-c1ccccc1)Nc1nccs1	n	n	x	50	50	72	ASAP1 inh confirm=32
CCOC(=O)c1c(NC(=O)CC2SC(N)=NC2=O)sc2c1CCC(C)C2 (stereo unspecified)	n	n	x	n	n	x
COc1ccccc1/C=N\Nc1cn[nH]c(=O)c1Cl	x	n	n	26	28	n	ASAP1 inh confirm=n
COc1ccc(C#Cc2cnc3c(c2)C(=O)N([C@H](C)CO)C[C@@H](C)[C@H](CN(C)C(=O)c2ccccc2F)O3)cc1	x	x	n	x	x	x
Cc1ccccc1/C=N/Nc1ccnc2cc(Cl)ccc12	n	n	n	50	92	149	ASAP1 inh confirm=94
O=C(Nc1ccccn1)c1ccccc1	n	x	n	n	n	x
COc1ccccc1C1CCN(Cc2cccc3ccccc23)CC1	n	n	n	n	n	x
Cn1c(CC(=O)Nc2ccccc2)nnc1SCC(=O)Nc1ccc(N2CCOCC2)cc1	n	n	n	n	n	x
COc1ccc([N+](=O)[O-])cc1NC(=O)c1ccc(-n2nc(C)cc2C)cc1	n	n	n	26	35	71	ASAP1 inh confirm=39
O=C(N/N=C/c1cccc([N+](=O)[O-])c1)c1ccc(Br)cc1	n	n	n	n	n	x
CC(=O)c1cccc(-c2ccc3c(=O)[nH]c(Nc4ccccc4)cc3c2)c1	n	n	n	53	30	26	ASAP1 inh confirm=39
COc1ccc(C(=O)N/C(=C\c2ccccc2)C(=O)Nc2cccc(C(=O)O)c2)cc1	n	n	x	n	n	x
COc1ccc(OC)c(C2C(C(=O)Nc3nc4ccccc4s3)=C(C)NC3=C2C(=O)CCC3)c1 (stereo unspecified)	n	n	x	n	25	n
COc1ccc(/C=N/Nc2ccc([N+](=O)[O-])cc2)cc1O	n	n	1.8	25	n	x	ASAP1 inh confirm=31;TSA no protein=n
N/C(=N\OC(=O)c1ccccc1[N+](=O)[O-])c1cccnc1	n	n	x	n	n	x
SMILES	Rtt109 Vps75	Efflux pump inh	FGF22 binding-1	ASAP1 inh	ARFGAP1 inh	ARFGAP1 inh conf	others
COc1ccc(NC(=O)C2Cc3c(-c4ccc(Cl)cc4)ccnc3O2)cc1OC (stereo unspecified)	x	x	n	n	n	x
O=C(N/N=C/c1cc(Cl)ccc1O)c1ccc(Br)cc1	n	n	x	52	65	99	ASAP1 inh confirm=76
CC1(c2nnc(-c3ccccc3)o2)CC(c2ccc(F)cc2)=NO1 (stereo unspecified)	n	n	n	n	n	x
COc1cccc(NC(=O)CN(C)C(=O)c2ccc(N3CCCCC3)c([N+](=O)[O-])c2)c1	n	n	2.1	25	n	x	ASAP1 inh confirm=n;FGF22 binding-2=n;TSA no protein=n
C[C@H]1CN([C@@H](C)CO)C(=O)c2cccc(NS(=O)(=O)c3ccc(F)cc3)c2O[C@H]1CN(C)C(=O)Nc1ccccc1	x	x	n	x	x	x
COc1ccc(CN(C)C[C@H]2Oc3ccc(NC(=O)Cc4ccccc4)cc3C(=O)N([C@H](C)CO)C[C@@H]2C)cc1	x	x	1.5	x	x	x	FGF22 binding-2=n;TSA no protein=n
CC#CCN(Cc1ccco1)C(=O)C1CCC(=O)N(CCc2cccc(F)c2)C1 (stereo unspecified)	x	x	n	n	28	n
O=C(C[C@@H]1C=C[C@H](NC(=O)c2cccc(F)c2)[C@H](CO)O1)NCc1ccccc1	x	x	20.2	x	x	x	FGF22 binding-2=n;TSA no protein=n
Clc1ncnc2[nH]ccc12	n	x	n	n	n	x
Clc1ccc2c(N/N=C/c3ccc(Br)cc3)ccnc2c1	n	n	n	50	69	96	ASAP1 inh confirm=65
COc1ccc(-c2oc3c4c2C(=O)OCCOC4CCC3)cc1 (stereo unspecified)	x	x	n	n	n	x
Cc1ccc(S(=O)(=O)N2CCOCC2)cc1C(=O)Nc1c(C)n(C)n(-c2ccccc2)c1=O	n	n	x	n	n	x
Cc1cc(C)cc(NC(=O)COC(=O)CCCC2=NS(=O)(=O)c3ccccc3N2)c1	n	n	n	n	n	x
COc1ccc([C@H]2CC(=O)C=C(c3cc(Cl)ccc3C)C2)cc1	n	n	n	n	n	x
